Most compounds without a hit are left out; they make up all but 4.6% or so of the library.
HDAC3 inh = HDAC3 deacetylase inhibitors, primary screen, biochemical, fluorescence, cell-free homogeneous | actives 0.15% (n = 320,000) | recombinant HDAC3, fluorogenic peptide/trypsin coupled | inhibition, % at 8.3 µM | AID 2718, 2010 | Histone deacetylase 3 (Homo sapiens), O15379; in the data active = inhibition above about 26%, passing the limit was not always enough; inconclusive = no clear call, values can overlap the other calls
PfM18AAP inh = PfM18AAP inhibitors, malaria aminopeptidase, primary screen, biochemical, QFRET, recombinant enzyme | H-Glu-NHMec fluorogenic cleavage | AID 1822, 2009 | inhibition, % at 7.35 µM | actives 1.2% (n = 290,000) | M18 aspartyl aminopeptidase (Plasmodium falciparum 3D7);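 active = inhibition above the campaign mean inhibition over all tested compounds plus 3 SD, cut at about 28% in these data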
Rtt109 HAT inh = inhibitors of C. albicans Rtt109/Vps75 HAT, primary screen, biochemical, ThioGlo CoA-SH fluorescence, plate reader | Histone acetyltransferase RTT109 (Candida albicans (strain SC5314 / ATCC MYA-2876)), … | purified Rtt109/Vps75, 4 h | inhibition, % at 34.9 µM | actives 0.16% (n = 330,000) | AID 540336, 2011;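 active = inhibition of at least 50% in every replicate; inconclusive = best replicate reaches 50% inhibition but some replicates fall short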
ALR inh = inhibitors of human ALR sulfhydryl oxidase, primary screen, biochemical, H2O2 detection, HRP-luminol luminescence, single point; FAD-linked sulfhydryl oxidase ALR (Homo sapiens), P55789; purified ALR, DTT oxidation; inhibition, % (no concentration beside the values); actives 3.8% (n = 290,000);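 active = mean replicate inhibition above about 79%, with every replicate also reaching it, limit read from the data; inconclusive = only one of the two criteria met; inactive = mean below limit and not every replicate reaching it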
Target sequence (P55789 whole entry, looked up): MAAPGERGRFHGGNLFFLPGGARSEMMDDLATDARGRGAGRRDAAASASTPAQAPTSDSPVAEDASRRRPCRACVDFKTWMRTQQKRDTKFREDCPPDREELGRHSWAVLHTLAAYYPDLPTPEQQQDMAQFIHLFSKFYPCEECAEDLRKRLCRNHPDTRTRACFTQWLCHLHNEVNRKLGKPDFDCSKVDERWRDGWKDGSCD
FAS TE block = FAS thioesterase domain inhibitors, primary screen, biochemical, fluorescence intensity, uHTS; Fatty acid synthase (Homo sapiens), P49327; recombinant FAS-TE, OMFH fluorogenic substrate, fluorescence endpoint; inhibition, % at 15 µM; actives 0.67% (n = 360,000);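 active = compounds whose normalised, plate-corrected inhibition of enzyme fluorescence in the single-dose primary screen is 50% or more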
UCH37 DUB inh = inhibitors of human UCH37 deubiquitinase, primary screen, biochemical, Ub-AMC cleavage, fluorescence; purified proteasome/UCH37; inhibition, % (concentration not given with the values); actives 0.33% (n = 330,000);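 active = mean inhibition over replicate wells above about 20%, limit read from the data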
Target sequence (Q9Y5K5 whole entry, looked up): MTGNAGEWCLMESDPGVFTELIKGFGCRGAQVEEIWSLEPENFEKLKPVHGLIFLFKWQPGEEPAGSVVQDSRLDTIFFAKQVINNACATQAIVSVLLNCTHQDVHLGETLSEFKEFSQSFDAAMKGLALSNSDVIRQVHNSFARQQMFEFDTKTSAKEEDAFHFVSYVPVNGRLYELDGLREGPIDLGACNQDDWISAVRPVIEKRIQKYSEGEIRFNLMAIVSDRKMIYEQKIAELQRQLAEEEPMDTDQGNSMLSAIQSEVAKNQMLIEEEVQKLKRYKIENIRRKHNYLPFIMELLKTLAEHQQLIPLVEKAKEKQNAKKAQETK
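Material: human UCH37 enzyme supplied as purified proteasome complex / Amount: 0.15 nM proteasome as dispensed / Buffer or medium: pH 7.4 Tris-HCl (50 mM) with ovalbumin, ATP-MgCl2, DTT / Times: preincubation 30 min, reaction 25 min, room temperature / Technique: AMC fluorescence from Ub-AMC cleavage, excitation 355 nm, emission 460 nm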
Each line names hits and unclear results; the compound was inactive in the other large screens.

Oc1oc(-c2ccccc2)nc1C=Nc1ccccn1	none (no result: HDAC3 inh, PfM18AAP inh, Rtt109 HAT inh, ALR inh, FAS TE block)
COc1ccc(C(=O)c2ccc(OC)cc2OC)cc1	none (no result: UCH37 DUB inh)
CC(C)(C)OC(=O)NCCCCCNC(=O)c1[nH]cnc1C(=O)N[C@@H](CCCCNC(=O)OC(C)(C)C)C(=O)OC(C)(C)C	HDAC3 inh inconclusive, FAS TE block 68.4
COc1cc(OC)c2ccc(=O)oc2c1C(CC(=O)N1CCCC1)c1ccc(N(C)C)cc1 (centres undefined)	ALR inh 99.1 (no result: PfM18AAP inh)
CCOc1ccc(C=NNC(=O)C2(O)c3ccccc3-c3ccccc32)cc1	none (no result: HDAC3 inh, PfM18AAP inh, Rtt109 HAT inh, ALR inh, FAS TE block)
Cc1oc(-c2ccccc2Cl)nc1CS(=O)CC(=O)NC1CC1 (centres undefined)	ALR inh 99.2
C/C(C=NNC(=O)c1cc(C)oc1C)=C/c1ccccc1	none (no result: HDAC3 inh, PfM18AAP inh, Rtt109 HAT inh, ALR inh, FAS TE block)
CC(C)Oc1ccc(CCC(=O)NN=Cc2ccc3c(c2)OCO3)cc1	none (no result: HDAC3 inh, PfM18AAP inh, Rtt109 HAT inh, ALR inh, FAS TE block)
Cc1ccc(CS/C(Nc2ccccc2C)=C(\C#N)C(=O)NCc2ccco2)c(C)c1	ALR inh 99
CC(=NNC(=O)c1ccccc1)c1ccc(-n2ccnc2)cc1	none (no result: HDAC3 inh, PfM18AAP inh, Rtt109 HAT inh, ALR inh, FAS TE block)
Cc1ccc(CSCC(=O)NCc2ccco2)cc1	none
N#Cc1cc([N+](=O)[O-])ccc1Oc1cccc(C=NNC(=O)c2ccc(Cl)cc2)c1	none (no result: HDAC3 inh, PfM18AAP inh, Rtt109 HAT inh, ALR inh, FAS TE block)
O=[N+]([O-])c1cc(-c2nnc(N3CCOCC3)c3ccccc23)ccc1N1CCOCC1	none
Cc1cc(C)n2nc(SCC(=O)N3CCCC3)nc2n1	none (no result: PfM18AAP inh)
Cc1cc(OCC(=O)NNC(=S)NC(=O)c2cccs2)ccc1Cl	none
Cc1cc(C(=O)NN=Cc2sc(N3CCOCC3)nc2-c2ccccc2)c(C)o1	none (no result: HDAC3 inh, PfM18AAP inh, Rtt109 HAT inh, ALR inh, FAS TE block)
CCOC(=O)C(=NCCCN(C)C)NNc1ccc(Br)cc1	ALR inh 99 (no result: Rtt109 HAT inh)
Cc1c(N=Cc2ccc[nH]2)c(=O)n(-c2ccccc2)n1C	ALR inh 97
COc1ccc(OC)c(CNc2nc3ccccc3n2CCN2CCCCC2)c1	none
Cc1ccc(-c2cc(C(=O)Nc3c(C)n(C)n(-c4ccccc4)c3=O)[nH]n2)c(O)c1C	ALR inh 97.2
CCCCN=C(NNc1ccc(Br)cc1)C(=O)OCC	ALR inh 99
Cc1cc2nc(Sc3c([N+](=O)[O-])nc(C)n3Cc3ccccc3)[nH]c2cc1C	ALR inh 97
CC(C)C[C@H](NC(=O)c1[nH]cnc1C(=O)Nc1ccc(CNC(=O)OC(C)(C)C)cc1)C(=O)OC(C)(C)C	HDAC3 inh 51.7 (no result: PfM18AAP inh)
CCc1ccc(OCC(=O)N/N=C/c2cc([N+](=O)[O-])ccc2N2CCCCCC2)cc1	none (no result: UCH37 DUB inh)
CCCCc1ccc(NC(=O)CSCc2cc(=O)[nH][nH]2)cc1	ALR inh 79
COc1ccc(/C=C/C(=O)NC(=S)NNC(=O)c2cccs2)cc1OC	ALR inh 99
CCN(CC)c1ccc(NC(=O)COC(=O)CSc2ccc(Br)cc2C)cc1	ALR inh 99
Oc1ccccc1C=Nn1c(-c2ccccc2)n[nH]c1=S	none (no result: HDAC3 inh, PfM18AAP inh, Rtt109 HAT inh, ALR inh, FAS TE block)
CCCOC(=O)c1ccc(NC(=O)CSC2=Nc3ccccc3C3CC=NN23)cc1 (centres undefined)	ALR inh 97
COc1ccc(C(=O)NNC(=S)NC(=O)c2ccc(Br)o2)cc1OC	ALR inh 86
COc1ccc(/C=N/n2cncn2)cc1CSc1ccccn1	ALR inh 99 (no result: UCH37 DUB inh)
O=C(Nc1ccccc1OC(=O)c1ccc(Cl)cc1)c1ccc(Cl)cc1	none
CC(C)(C)OC(=O)NCCC(=O)NN=Cc1cccc2cccnc12	none (no result: HDAC3 inh, PfM18AAP inh, Rtt109 HAT inh, ALR inh, FAS TE block)
COc1cc(/C=N/Nc2ccnc(=O)[nH]2)ccc1O	ALR inh 98.1 (no result: UCH37 DUB inh)
CC1CCc2c(sc3nc(CSc4ncn[nH]4)[nH]c(=O)c23)C1 (centres undefined)	PfM18AAP inh 56
Cc1nc2ccc(C(=O)Nc3ccc(N(C)C)cc3)cc2s1	ALR inh 98.8 (no result: PfM18AAP inh)

High-throughput results from PubChem.
